Key:
Mus musculus [1] = experiment: Antiinflammatory activity in mouse assessed as inhibition of LPS-induced TNFalpha upregulation at 0.00312 ug, po measured 2 hrs after LPS challenge; format: functional
Summary of the method: (§1)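 Murine sublethal endotoxemia: LPS given intraperitoneally, with serum TNF-α measured 2 h after the LPS injection as the end point. Compound was given subcutaneously or orally. Vehicle was 0.6% DMSO and 1% carboxymethylcellulose (final concentrations) in sterile water. Effect is reported as % relative to control.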

Mus musculus [2] = experiment: Antiinflammatory activity in sc dosed mouse assessed as inhibition of LPS-induced TNFalpha upregulation measured 2 hrs after LPS challenge; format: functional
Mus musculus [3] = experiment: Antiinflammatory activity in mouse assessed as inhibition of LPS-induced TNFalpha upregulation at 0.216 mg, sc measured 2 hrs after LPS challenge; format: functional; summary of the method: as §1
Mus musculus [4] = experiment: Antiinflammatory activity in mouse assessed as inhibition of LPS-induced TNFalpha upregulation at 0.0216 ug, po measured 2 hrs after LPS challenge; format: functional; summary of the method: as §1
Mus musculus [5] = experiment: Antiinflammatory activity in mouse assessed as inhibition of LPS-induced TNFalpha upregulation at 0.065 mg, po measured 2 hrs after LPS challenge; format: functional; summary of the method: as §1
[6] = molecular target: C-C chemokine receptor type 2 (Homo sapiens) (UniProt P41597); experiment: Antagonist activity at CCR2 in human THP1 cells assessed as inhibition of CCL2-induced chemotaxis at 1 nM after 2 hrs by microtiter format trans-well migration assay; format: functional, cell-based; conditions: THP-1
Summary of the method: (§2)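 Microtiter trans-well migration assay in Gey's balanced salt solution with 1 mg/mL endotoxin-free BSA, no fetal calf serum. Migration ran 2 h at 37 °C. Compounds dissolved in DMSO and added to both top and bottom compartments, final DMSO 1%.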

Mus musculus [7] = experiment: Antiinflammatory activity in mouse assessed as inhibition of LPS-induced TNFalpha upregulation at 0.000216 mg, po measured 2 hrs after LPS challenge; format: functional
Summary of the method: (§3)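 Murine sublethal endotoxemia: LPS given intraperitoneally, serum TNF-α measured 2 h after LPS injection. Compound vehicle 0.6% DMSO plus 1% carboxymethylcellulose (final concentrations) in sterile water.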

[8] = molecular target: C-C chemokine receptor type 2 (Homo sapiens) (UniProt P41597); experiment: Antagonist activity at CCR2 in human THP1 cells assessed as inhibition of CCL2-induced chemotaxis at 100 nM after 2 hrs by microtiter format trans-well migration assay; format: functional, cell-based; conditions: THP-1; summary of the method: as §2
Mus musculus [9] = experiment: Antiinflammatory activity in mouse assessed as inhibition of LPS-induced TNFalpha upregulation at 0.000864 mg, po measured 2 hrs after LPS challenge; format: functional; summary of the method: as §1
Mus musculus [10] = experiment: Antiinflammatory activity in po dosed mouse assessed as inhibition of LPS-induced TNFalpha upregulation measured 2 hrs after LPS challenge; format: functional
Mus musculus [11] = experiment: Antiinflammatory activity in mouse assessed as inhibition of LPS-induced TNFalpha upregulation at 624 pg, po measured 2 hrs after LPS challenge; format: functional
Summary of the method: (§4)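 Murine sublethal LPS endotoxemia screen. LPS is injected intraperitoneally and serum TNF-α is measured 2 h later as the end point. Compound is given subcutaneously or orally in a vehicle of 0.6% DMSO plus 1% carboxymethylcellulose (final concentrations) in sterile water. Values are % relative to control.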

Mus musculus [12] = experiment: Antiinflammatory activity in po dosed mouse assessed as inhibition of LPS-induced TNFalpha upregulation measured 2 hrs after LPS challenge relative to control; format: functional; summary of the method: as §4
Mus musculus [13] = experiment: Antiinflammatory activity in mouse assessed as inhibition of LPS-induced TNFalpha upregulation at 0.000216 mg, sc measured 2 hrs after LPS challenge; format: functional; summary of the method: as §3
Rattus norvegicus [14] = experiment: Plasma concentration in Sprague-Dawley rat at 3 mg/kg, po administered as single dose; format: ADME, organism-based; parameters: dose 3 mg/kg, route oral; conditions: in vivo
Summary of the method: (§5)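 Male Sprague-Dawley rats, three per compound, receive a single oral dose by gavage in 1% carboxymethylcellulose in 0.9% saline, with food and water ad libitum. Plasma is sampled from 5 to 480 min and drug is quantified by positive-mode LC/MS/MS after acetonitrile/formic acid extraction. The lower limit of quantitation is about 2 ng/mL. Exposure is AUC(0→t) by the linear/log trapezoidal rule, and F is oral fractional bioavailability.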

[15] = molecular target: C-C chemokine receptor type 2 (Homo sapiens) (UniProt P41597); experiment: Antagonist activity at CCR2 in human THP1 cells assessed as inhibition of CCL2-induced chemotaxis at 0.1 nM after 2 hrs by microtiter format trans-well migration assay; format: functional, cell-based; conditions: THP-1; summary of the method: as §2
[16] = molecular target: C-C chemokine receptor type 2 (Homo sapiens) (UniProt P41597); experiment: Antagonist activity at CCR2 in human THP1 cells assessed as inhibition of CCL2-induced chemotaxis after 2 hrs by microtiter format trans-well migration assay; format: functional, cell-based; conditions: THP-1; summary of the method: as §2
Mus musculus [17] = experiment: Antiinflammatory activity in sc dosed mouse assessed as inhibition of LPS-induced TNFalpha upregulation measured 2 hrs after LPS challenge relative to control; format: functional; summary of the method: as §4
[18] = molecular target: C-C chemokine receptor type 2 (Homo sapiens) (UniProt P41597); experiment: Antagonist activity at CCR2 in human THP1 cells assessed as inhibition of CCL2-induced chemotaxis at 10 nM after 2 hrs by microtiter format trans-well migration assay; format: functional, cell-based; conditions: THP-1; summary of the method: as §2
[19] = Fractional bioavailability in Sprague-Dawley rat at 3 mg/kg, po administered as single dose; format: ADME, organism-based; conditions: in vivo; summary of the method: as §5
Mus musculus [20] = experiment: Antiinflammatory activity in mouse assessed as inhibition of LPS-induced TNFalpha upregulation at 0.216 mg, po measured 2 hrs after LPS challenge; format: functional; summary of the method: as §1
[21] = Volume of distribution at steady state in Sprague-Dawley rat at 1 mg/kg, iv administered as single dose; format: ADME, organism-based; parameters: dose 1 mg/kg, route intravenous; conditions: in vivo, read-out: Vdss
Summary of the method: (§6)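 Male Sprague-Dawley rats, three per compound, receive a single intravenous dose in 5% DMSO in 0.9% saline. Food and water are given ad libitum. Plasma is taken at 5, 15, 30, 60, 120, 180, 240 and 480 min. Drug is measured by LC/MS/MS after extraction with 0.1% formic acid in acetonitrile. The curve is back-extrapolated to time zero assuming an initial volume of 0.26 L/kg.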

Mus musculus [22] = experiment: Antiinflammatory activity in mouse assessed as inhibition of LPS-induced TNFalpha upregulation at 0.078 ug, po measured 2 hrs after LPS challenge; format: functional; summary of the method: as §1
Mus musculus [23] = experiment: Antiinflammatory activity in mouse assessed as inhibition of LPS-induced TNFalpha upregulation at 0.0216 ug, sc measured 2 hrs after LPS challenge; format: functional; summary of the method: as §1
Mus musculus [24] = experiment: Antiinflammatory activity in mouse assessed as inhibition of LPS-induced TNFalpha upregulation at 0.0216 mg, po measured 2 hrs after LPS challenge; format: functional; summary of the method: as §1
[25] = molecular target: C-C chemokine receptor type 2 (Homo sapiens) (UniProt P41597); experiment: Antagonist activity at CCR2 in human THP1 cells assessed as inhibition of CCL2-induced chemotaxis at 1000 nM after 2 hrs by microtiter format trans-well migration assay; format: functional, cell-based; conditions: THP-1; summary of the method: as §2
Mus musculus [26] = experiment: Antiinflammatory activity in mouse assessed as inhibition of LPS-induced TNFalpha upregulation at 830 pg, sc measured 2 hrs after LPS challenge; format: functional; summary of the method: as §4
Mus musculus [27] = experiment: Antiinflammatory activity in mouse assessed as inhibition of LPS-induced TNFalpha upregulation at 0.0065 mg, po measured 2 hrs after LPS challenge; format: functional; summary of the method: as §1
Mus musculus [28] = experiment: Antiinflammatory activity in mouse assessed as inhibition of LPS-induced TNFalpha upregulation at 0.0216 mg, sc measured 2 hrs after LPS challenge; format: functional; summary of the method: as §1
Mus musculus [29] = experiment: Antiinflammatory activity in mouse assessed as inhibition of LPS-induced TNFalpha upregulation at 0.00216 mg, sc measured 2 hrs after LPS challenge; format: functional; summary of the method: as §1
[30] = Half life in Sprague-Dawley rat at 1 mg/kg, iv administered as single dose; format: ADME, organism-based; parameters: dose 1 mg/kg, route intravenous; conditions: in vivo; summary of the method: as §6
Rattus norvegicus [31] = experiment: AUC (0 to t) in Sprague-Dawley rat at 1 mg/kg, iv administered as single dose; format: ADME, organism-based, Plasma; parameters: dose 1 mg/kg, route intravenous; conditions: in vivo
Summary of the method: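 Male Sprague-Dawley rats, three per compound per route, single dose. IV vehicle 5% DMSO in 0.9% saline; oral gavage vehicle 1% carboxymethylcellulose in 0.9% saline; fed ad libitum. Plasma taken 5–480 min post-dose, extracted with 0.1% formic acid in acetonitrile, quantified by LC/MS/MS (positive mode). AUC(0–t) by linear/log trapezoidal rule; IV curve back-extrapolated assuming initial volume 0.26 L/kg.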

C-C chemokine receptor type 2 (Homo sapiens), sequence (P41597 whole entry, looked up): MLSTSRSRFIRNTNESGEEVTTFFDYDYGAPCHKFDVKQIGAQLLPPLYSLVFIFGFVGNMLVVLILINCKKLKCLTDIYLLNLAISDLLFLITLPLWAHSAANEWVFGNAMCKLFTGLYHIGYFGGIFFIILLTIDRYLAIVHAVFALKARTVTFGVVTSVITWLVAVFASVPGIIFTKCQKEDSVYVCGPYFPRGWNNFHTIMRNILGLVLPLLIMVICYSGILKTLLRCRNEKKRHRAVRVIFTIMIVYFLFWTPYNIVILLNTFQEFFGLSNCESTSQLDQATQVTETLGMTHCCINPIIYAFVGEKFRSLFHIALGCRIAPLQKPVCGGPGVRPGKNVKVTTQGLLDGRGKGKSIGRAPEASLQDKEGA

Compound: O=C1NCCCC[C@@H]1NC(=O)C12CC3CC(CC(C3)C1)C2
- inhibition (INH) (Mus musculus [1]): 30%
- ED50 (Mus musculus [2]): 2 µg/kg
- inhibition (INH) (Mus musculus [3]): 89%
- inhibition (INH) (Mus musculus [4]): 60%
- inhibition (INH) (Mus musculus [5]): 83%
- inhibition [6]: 99%
- inhibition (INH) (Mus musculus [7]): 76%
- inhibition [8]: 98%
- inhibition (INH) (Mus musculus [9]): 78%
- ED50 (Mus musculus [10]): 0.5 µg/kg
- inhibition (INH) (Mus musculus [11]): 8%
- inhibition (INH) (Mus musculus [12]): 90%
- inhibition (INH) (Mus musculus [13]): 56%
- Cp (Rattus norvegicus [14]): < 2 ng/mL
- inhibition [15]: 11%
- ED50 [16]: 0.09 nM
- inhibition (INH) (Mus musculus [17]): 90%
- inhibition [18]: 100%
- bioavailability [19]: < 1%
- inhibition (INH) (Mus musculus [20]): 91%
- Vd [21]: 0.8 L/kg
- inhibition (INH) (Mus musculus [22]): 59%
- inhibition (INH) (Mus musculus [23]): 29%
- inhibition (INH) (Mus musculus [24]): 75%
- inhibition [25]: 100%
- inhibition (INH) (Mus musculus [26]): -12%
- inhibition (INH) (Mus musculus [27]): 71%
- inhibition (INH) (Mus musculus [28]): 89%
- inhibition (INH) (Mus musculus [29]): 71%
- half-life [30]: 16 min
- AUC (Rattus norvegicus [31]): 477 ng·min/mL
